# Rows were chosen to be rich in hits. Some 1.3% of all compounds tested hit in one or more screens of this group.
# CSN inh: inhibitors of CSN-mediated cullin deneddylation, primary screen, biochemical, fluorescence polarization, uHTS; hit rate 0.38% among 360,000; Purified CSN, SCF-Nedd8-OG deneddylation; inhibition, % at 12.5 µM; AID 651999, 2013; COP9 signalosome complex subunit 5 (Homo sapiens), Q92905;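 active = pattern-corrected inhibition above about 35%, with an unprinted fluorescence ratio check between 0.5 and 1.5, limit read from the data, passing the limit was not always enough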;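 note: 0% = enzyme with substrate and 100% = substrate without enzyme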
#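 Assay system: purified human Csn5 enzyme expressed in HEK293T cells; Input: 0.24 nM Csn5 enzyme, final concentration; Reagent: 10 nM SCFSkp2-Nedd8OG; Compound dosing: 12.5 µM single point; Times: reaction 90 min, room temperature; Technique: fluorescence polarization readout.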
# Rpn11 block: Rpn11 (PSMD14) deubiquitinase inhibitors, primary screen, biochemical, fluorescence polarization, uHTS; 26S proteasome non-ATPase regulatory subunit 14 (Homo sapiens), O00487; human 26S proteasome, Ub4-pepOG fluorescence polarization; 20S core pre-blocked with epoxomicin; inhibition, % at 20 µM; hit rate 0.59% among 360,000; AID 588493, 2011;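 active = inhibition at 20 µM, scaled to each plate's controls, above about 33%, limit read from the data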
# TPT1 inh: Candida albicans TPT1 enzyme inhibitors, primary screen, biochemical, fluorescence polarization; AID 1962, 2009; tRNA 2'-phosphotransferase TPT1 (Candida albicans SC5314); recombinant caTPT1, FP RNA substrate dephosphorylation; hit rate 0.81% among 300,000; inhibition, % at 5 µM;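 active = inhibition above the mean of all tested compounds plus 3 SD, set per screening campaign, cut at about 24% in these data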;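 note: plate controls were DMSO alone for no effect and ferristatin control at 100 nM for full effect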
# XiGFP reactiv: activators of inactive X chromosome reactivation, primary screen, imaging, XiGFP fibroblasts, GFP high-content imaging, set 2 | AID 743238, 2013 | XiGFP mouse fibroblasts, % GFP-positive cells imaging, 3 d; cells co-treated with 5-aza-dC sensitizer; scaled so ellipticine positive control = 100% | activation, % at 7.58 µM | hit rate 0.055% among 360,000;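 active = mean normalized replicate activation at least 10% and every replicate at or above 10%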;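 note: 0% = median of on-plate neutral control wells and 100% = ellipticine 6 µM median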
#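 System: XiGFP fibroblasts, SV40-immortalized. Medium: DMEM plus 5-aza-dC sensitizer. Doses: single point. Timing: 3 d treatment, 15 min room-temperature fixation. Control set: ellipticine 6 µM.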
# aDG glyco act: activators of alpha-DG glycosylation, primary screen, uHTS, Pro5-aDG cells, AlphaScreen | alpha-DG glycosylation AlphaScreen (IIH6); 0% Pro5, 100% B10-LARGE cell signal | activation, % at 10 µM | hit rate 0.22% among 360,000 | AID 624168, 2012;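 active = activation of at least 8% versus controls, or a plate z-score of at least 8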;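 note: Pro5 are CHO cells carrying HIG-tagged alpha-DG that lacks glycosylation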
# HNF4A DNA FP: change in binding of human HNF4A to DNA, primary screen, biochemical, fluorescence polarization, FITC-DNA | 1 h | activity change, % at 10 µM | hit rate 0.3% among 360,000; in the data active = activity change above about 30%, passing the limit was not always enough
# Rpn11 inh conf: Rpn11 (PSMD14) deubiquitinase inhibitors, confirmation, biochemical, fluorescence polarization, single concentration; shares compounds with Rpn11 block; purified human 26S proteasome, Ub4-pepOG fluorescence polarization; proteasome pretreated with epoxomicin; inhibition, % at 20 µM; hit rate 29% among 1,900; AID 602318, 2012
# MMP-2 inh: MMP-2 enzyme inhibition, confirmation, counter-screen for RPN11 inhibitor project, biochemical, fluorescence, single concentration | inhibition, % at 20 µM | recombinant MMP-2, FRET peptide cleavage fluorescence | shares compounds with Rpn11 block | hit rate 4% among 1,900 | AID 602330, 2012;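 note: human MMP-2 activated beforehand with APMA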
# Thrombin inh: bovine thrombin protease inhibition, confirmation, counter-screen for Rpn11 inhibitor project, biochemical, fluorescence polarization, single concentration. AID 602333, 2012. hit rate 13% among 1,900. shares compounds with Rpn11 block. bovine thrombin cleavage of Ub4-pepOG. inhibition, % at 20 µM;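 active = mean inhibition at least 40% at 20 µM, or signal 3 deviations below plate average, so some actives read negative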;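 note: plate controls were thrombin with DMSO for no effect and buffer wells lacking thrombin for full effect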
# Target sequence (P00735 whole entry, looked up): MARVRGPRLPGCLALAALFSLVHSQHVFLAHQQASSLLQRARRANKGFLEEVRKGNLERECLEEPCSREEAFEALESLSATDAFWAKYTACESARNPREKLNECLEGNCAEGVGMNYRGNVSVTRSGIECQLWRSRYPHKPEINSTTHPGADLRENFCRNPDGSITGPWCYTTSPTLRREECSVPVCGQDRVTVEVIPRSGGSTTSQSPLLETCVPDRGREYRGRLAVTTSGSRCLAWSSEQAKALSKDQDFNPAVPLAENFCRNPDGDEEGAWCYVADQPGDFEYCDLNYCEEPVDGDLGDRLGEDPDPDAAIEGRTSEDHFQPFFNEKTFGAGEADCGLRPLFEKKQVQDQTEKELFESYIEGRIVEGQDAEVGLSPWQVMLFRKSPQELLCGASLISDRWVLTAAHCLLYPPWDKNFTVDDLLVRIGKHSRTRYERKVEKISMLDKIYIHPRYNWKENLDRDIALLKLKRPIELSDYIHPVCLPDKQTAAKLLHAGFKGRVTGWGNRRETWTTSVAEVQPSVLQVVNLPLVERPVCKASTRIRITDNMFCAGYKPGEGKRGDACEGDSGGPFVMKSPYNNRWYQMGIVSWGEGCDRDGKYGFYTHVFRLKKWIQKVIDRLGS
# Numbers without * were called inactive; · = no result shown; + = active, no number. Cut-off read from the data, not from the text of the source, unless noted: active = inhibition above about 40%; inactive = the rest.
SMILES,CSN inh,Rpn11 block,TPT1 inh,XiGFP reactiv,aDG glyco act,HNF4A DNA FP,Rpn11 inh conf,MMP-2 inh,Thrombin inh
Cc1ccc2nc(-c3ccc(NC(=O)c4ccco4)cc3)[nH]c2c1,44*,67*,-1,·,0,2,8,-96,-8
CC1(C)Cc2c(C#N)c(NCCCO)nc(-c3ccccc3)c2CO1,0,68*,-5,0,0,28*,-10,-26,-14
CCN(CC)c1ccc(N)cc1,15,98*,·,·,0,47*,42*,-8,26
COC(=O)C(C)N1C(=O)S/C(=C/c2cc(C)n(-c3ccccn3)c2C)C1=O (stereo unspecified),-1,4,-3,·,0,-1,·,·,·
C/C=C/c1ccc2c(c1)O[C@@H](CN(C)C(=O)COC)[C@@H](C)CN([C@H](C)CO)S2(=O)=O,·,·,·,0,·,·,·,·,·
Oc1nc(Nc2ccc(Cl)cc2Cl)sc1/C=C1\C=Nc2ccccc21,9,56*,11,0,0,12,60*,22,45*
COc1ccc(-c2nnc(SC)nc2-c2ccc(OC)c([N+](=O)[O-])c2)cc1[N+](=O)[O-],2,103*,-2,0,0,12,21,70*,3
COc1ccc(NC(=O)N[C@@H]2C=C[C@@H](CC(=O)NC3CCCCC3)O[C@H]2CO)cc1,·,·,·,0,·,·,·,·,·
C[C@H]1CN([C@@H](C)CO)C(=O)Cc2cc(NC(=O)CCN3CCOCC3)ccc2O[C@@H]1CN(C)C,·,·,·,-1,·,·,·,·,·
O=C(CN1CCCC1)N/N=C/c1c(O)ccc2ccccc12,9,46*,9,0,1,10,1,-19,-11
O=C(NN=C1c2ccccc2-c2ccccc21)c1ccccn1,-3,94*,0,·,0,1,60*,-28,-14
Cc1nonc1NC(=O)Nc1cccnc1,3,+,-4,·,0,-2,1,-9,-14
NC(=S)NN=C(c1ccc(F)cc1)C1CC1,-1,-5,·,0,2,4,·,·,·
C[C@@H]1CN([C@@H](C)CO)C(=O)c2cc(NC(=O)C3CCCCC3)ccc2O[C@@H](C)CCCCO[C@H]1CN(C)S(=O)(=O)c1cn(C)cn1,·,·,·,0,·,·,·,·,·
COc1ccc(NC(=O)N(C)C[C@H]2OCCCC[C@@H](C)Oc3ccc(NC(=O)Nc4ccc(C(F)(F)F)cc4)cc3C(=O)N([C@@H](C)CO)C[C@@H]2C)cc1,·,·,·,0,·,·,·,·,·
COc1ccc(C2CC(c3cccs3)=NN2C(=O)CSC2=NCCS2)cc1 (stereo unspecified),1,80*,3,0,0,8,18,-18,10
CCc1ccc(/C=C2/SC(=S)N(CCC(=O)Nc3ccc(C(=O)O)cc3)C2=O)cc1,9,114*,3,0,0,23,43*,4,33
O=c1c2c3c(sc2nc2n1N=C(c1cccs1)CS2)CCCC3,20,58*,4,·,0,12,16,-27,-17
O=c1cc(O)c2c(=O)n(C3CCCCC3)c3ccccc3c2o1,11,62*,20,·,0,-2,25,-30,6
COc1ccc2c3c(n(C)c2c1)[C@H](CO)N(C)CC31CN(C(=O)Nc2cccc(F)c2)C1,·,·,·,0,·,·,·,·,·
COc1cc(C(=O)N/N=C/c2sc(=O)n(-c3ccccc3)c2Cl)cc(OC)c1OC,2,22,8,0,0,11,·,·,·
CCN1C(=O)c2ccc(C(=O)O)cc2C1=O,5,-4,-8,·,0,0,·,·,·
O=C(C[C@H]1CC[C@@H]2[C@H](COC[C@H](O)CN2S(=O)(=O)c2ccccc2)O1)NCC1CCCCC1,·,·,·,0,·,·,·,·,·
CCOC1=C/C(=C/c2c(N)n3nc(CC(=O)N4CCCCC4)sc3nc2=O)C=CC1=O,24,79*,10,0,0,11,44*,3,38
O=C(Nc1ccccc1)c1cnc2ccccc2n1,7,128*,-3,0,0,-2,-1,-19,-9
SMILES,CSN inh,Rpn11 block,TPT1 inh,XiGFP reactiv,aDG glyco act,HNF4A DNA FP,Rpn11 inh conf,MMP-2 inh,Thrombin inh
O=C(C[C@H]1CC[C@@H]2[C@H](COC[C@@H](O)CN2C(=O)Nc2cc(Cl)cc(Cl)c2)O1)NCC1CCCCC1,·,·,·,0,·,·,·,·,·
CCCOc1cccc(C2C(C(=O)c3ccc(C)o3)=C(O)C(=O)N2c2nc(C)c(C(C)=O)s2)c1 (stereo unspecified),19,50*,17,0,0,14,9,-29,11
CC(=O)c1ccc(-n2c(-c3cc(-c4ccco4)[nH]n3)n[nH]c2=S)cc1,28,7,2,·,1,-2,·,·,·
Cc1ccnc2c1ccc1c(C)ccnc12,-2,46*,·,·,2,1,34,6,-1
COc1ccccc1CNC(=O)C[C@@H]1CC[C@H]2[C@H](COc3ccc(NC(=O)Nc4ccc(F)c(F)c4)cc3C(=O)N2C)O1,·,·,·,0,·,·,·,·,·
COCC#Cc1ccc([C@H]2[C@H]3CN(C(=O)C4CCC4)CC(=O)N3[C@H]2CO)cc1,·,·,·,0,·,·,·,·,·
Cc1cc(C)cc(-n2cccc2/C=C2/C(=N)N3C(=NC2=O)SN=C3S(C)(=O)=O)c1,20,51*,13,0,0,13,53*,-7,-25
CCCC#Cc1ccc2c(c1)O[C@H](CN(C)C(=O)c1ccccc1)[C@H](C)CN([C@H](C)CO)S2(=O)=O,·,·,·,1,·,·,·,·,·
CC(=O)N1CCN(c2ccc(NC(=O)c3cccc(OCc4ccccc4)c3)cc2)CC1,-4,82*,-6,·,0,4,-6,-11,-13
C=CCC1=C/C(=C\c2c(N)n3nc(CC(=O)N4CCCC4)sc3nc2=O)C=C(OC)C1=O,34,·,20,0,-1,16,·,·,·
